This is an account of results in ChEMBL document CHEMBL1144442, “Identification from a positional scanning peptoid library of in vivo active compounds that neutralize bacterial endotoxins” (J Med Chem, 2005).

Residues, ends and D or L forms follow the SMILES beside them.

The species entered for experiment [1] is Mus musculus. The experiment can be described thus: In vitro inhibitory concentration necessary to neutralize Escherichia coli 1,4''-diphosphoryl lipid A. It is filed as functional, organism-based. The method in brief:
(§1)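 Chromogenic Limulus amebocyte lysate assay, which detects free LPS or diphosphoryl lipid A left unneutralized by the test compound. Compounds were tested by 2-fold serial dilution. IC50 is the concentration that neutralizes 50% of the LPS or lipid A in vitro.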

The species named for experiment [2] is Mus musculus. Nature of the experiment: In vitro inhibitory concentration necessary to neutralize Gram-negative bacterial lipopolysaccharide in mouse model. It is filed as functional, organism-based. The method in brief: as §1
For experiment [3], the system named is Mus musculus. Nature of the experiment: Ratio of percent of Tumor necrosis factor alpha measured in the presence with respect to that measured when animals were treated only with LPS;Mice were intraperitoneally injected with 10 ug of LPS alone or premixed with 20 ug of each compound. It counts as functional. The method in brief:
(§2)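 Mice were given 10 µg LPS ip, either alone or premixed with 20 µg compound in PBS containing 40% DMSO. Mice were bled after 1 h and serum TNF-α was measured by ELISA. Values are % of the TNF-α in mice given LPS alone (100%), as mean ± SD of seven mice per group.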

Experiment [4] relates to Mus musculus. The experiment can be described thus: Ratio of percent of Tumor necrosis factor alpha measured in the presence with respect to that measured when animals were treated only with LPS;Mice were intraperitoneally injected with 10 ug of LPS alone or premixed with 20 ug of each compound;ND= Not determined. It counts as functional. In a few lines:
as §2

Experiment [5] deals with Mus musculus. The experiment can be described thus: Ratio of percent of Tumor necrosis factor alpha measured in the presence with respect to that measured when animals were treated only with LPS;Mice were intraperitoneally injected with 10 ug of LPS alone or premixed with 100 ug of compound. It counts as functional, organism-based. The method in brief: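 Mice were given 10 µg LPS ip, alone or premixed with the test agent (peptoids 20 µg in PBS with 40% DMSO; polymyxin B or LALF-14 100 µg). Sera were collected after 1 h and TNF-α measured by ELISA. Values are % of the LPS-only TNF-α level, mean ± SD, seven mice per group.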

Turning to `COc1ccc(CCN(CC(=O)N(CCC(c2ccccc2)c2ccccc2)CC(N)=O)C(=O)CNCCC(c2ccccc2)c2ccccc2)cc1`, the IC50 is more than 250 µM in experiment [1] and 50 µM in experiment [2] (Mus musculus). In addition, the Ratio in experiment [3] came out at 10.
As to `CC(C)C[C@@H]1NC(=O)[C@H](CCCN=C(N)N)NC(=O)[C@H](CCCN=C(N)N)NC(=O)[C@H](Cc2ccccc2)NC(=O)[C@H]([C@@H](C)O)NC(=O)[C@@H]2CCCN2C(=O)[C@H](CCCCN)NC(=O)[C@@H](NC(=O)CN)CSSC[C@@H](C(=O)NCC(=O)O)NC(=O)[C@H](CCCCN)NC(=O)[C@H](Cc2ccc(O)cc2)NC(=O)[C@H](CCCCN)NC(=O)[C@H](Cc2c[nH]c3ccccc23)NC(=O)[C@H](CCCCN)NC1=O` (HELM PEPTIDE1{G.C.K.P.T.F.R.R.L.K.W.K.Y.K.C.G}$PEPTIDE1,PEPTIDE1,2:R3-15:R3$$$V2.0) [listing 1 of 2 here], the Ratio in experiment [4] is given as 67.
Turning to `CC(C)C[C@@H]1NC(=O)[C@H](CCCN=C(N)N)NC(=O)[C@H](CCCN=C(N)N)NC(=O)[C@H](Cc2ccccc2)NC(=O)[C@H]([C@@H](C)O)NC(=O)[C@@H]2CCCN2C(=O)[C@H](CCCCN)NC(=O)[C@@H](NC(=O)CN)CSSC[C@@H](C(=O)NCC(=O)O)NC(=O)[C@H](CCCCN)NC(=O)[C@H](Cc2ccc(O)cc2)NC(=O)[C@H](CCCCN)NC(=O)[C@H](Cc2c[nH]c3ccccc23)NC(=O)[C@H](CCCCN)NC1=O` (HELM PEPTIDE1{G.C.K.P.T.F.R.R.L.K.W.K.Y.K.C.G}$PEPTIDE1,PEPTIDE1,2:R3-15:R3$$$V2.0) [listing 2 of 2 here], the IC50 in experiment [1] came to 40 µM; in experiment [2] (Mus musculus) it was 64 µM.
Turning to POLYMYXIN B [listing 1 of 2 here], the Ratio in experiment [5] worked out at 5.
For POLYMYXIN B [listing 2 of 2 here], the IC50 in experiment [2] was less than 0.0001 µM.
As for `NC(=O)CN(CCC(c1ccccc1)c1ccccc1)C(=O)CN(CCC(c1ccccc1)c1ccccc1)C(=O)CNCC1CCCO1` (stereo unspecified) [TRIMER I], the results for the IC50 in experiment [1] and in experiment [2] (Mus musculus) were 250 µM and 40 µM, respectively. Also, in experiment [3], the Ratio came to 71.

What is called IC50 is the concentration that gives 50% inhibition. Lower therefore signals greater potency in that assay.
